Measurements as given in PubChem BioAssay AID2445 (The Scripps Research Institute Molecular Screening Center, 2010).
The campaign covered roughly 320,000 compounds. About 200 (0.062%) were called active. What follows is part of a selection rich in actives, with near analogues and random picks from the rest. Unmarked numbers belong to inactive results.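 How the source made its calls: active means activation above that plate's cutoff, the mean activation of tested compounds plus 3 SD (cut at about 6.6% in these data, passing the limit was not always enough); inactive means the rest.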

The compounds below were run against Oxytocin receptor (Homo sapiens) (UniProt P30559) (assay: enhancers of oxytocin-evoked OXTR calcium signal – fluorescence, CHO-OTR cells, Fluo-8 calcium, primary screen (AID 2445;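 further: 100% uses oxytocin at 75 nM as the full agonist control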)). Details: Fluo-8 calcium fluorescence, potentiator mode, at 3 µM, active compounds read high, 0% = oxytocin EC15, 100% = EC100.
How it was run: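 test system = CHO-OTR cells, human receptor | compound = single-point 3.0 µM | schedule = 6 min compound pre-incubation at room temperature, 100 s kinetic read | signal = Fluo-8 no-wash calcium dye fluorescence, excitation 470-495 nm, emission 515-575 nm | repeats = single well per compound, singlicate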

Sequence of Oxytocin receptor (Homo sapiens) (P30559 whole entry, looked up): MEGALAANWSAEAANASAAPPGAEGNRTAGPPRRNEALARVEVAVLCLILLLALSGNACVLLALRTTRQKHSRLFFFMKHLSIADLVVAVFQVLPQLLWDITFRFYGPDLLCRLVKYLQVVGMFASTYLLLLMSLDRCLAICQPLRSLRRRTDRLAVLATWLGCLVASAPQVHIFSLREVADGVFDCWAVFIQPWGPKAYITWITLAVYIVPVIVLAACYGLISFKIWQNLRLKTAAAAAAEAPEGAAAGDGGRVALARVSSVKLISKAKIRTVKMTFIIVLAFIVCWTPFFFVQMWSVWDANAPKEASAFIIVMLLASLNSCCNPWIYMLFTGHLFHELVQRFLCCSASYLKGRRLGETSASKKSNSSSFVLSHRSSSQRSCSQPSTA

For `Cc1nc(CNS(=O)(=O)c2ccc(Oc3ccccc3)cc2)cs1`, which activation is on record?
Its activation is -14.3%.

With `COC(=O)C1=C[C@@H](C(=O)OC)[C@@H]2C3=C(C(=O)[C@]2(C)NC(=O)c2ccccc2)[C@H](C)n2c(=O)n(C)c(=O)n2[C@@H]3C1` as the compound, how does the activation read?
Its activation is -11.9%.

`CC1CCC(NS(=O)(=O)c2ccc3c(c2)CC(=O)N3)CC1` (centres undefined) was tested. Which activation did it give?
Its activation is -7.03%.

Which activation does the source give for `CNc1nnc(-c2ccco2)s1` here?
Its activation is 11.7% (active).

For `CCS(=O)(=O)c1ccc2c(c1)N(S(=O)(=O)c1ccccc1)CC(C(=O)O)O2` (centres undefined), which activation is on record?
Its activation is -11.9%.

With `O=C(COc1cc(Cl)c(Cl)cc1Cl)NC(=O)NC1CCCC1` as the compound, how does the activation read?
Its activation is 2.91%.

For `Cc1cc(NC(=O)CSc2nc(=O)cc(N)n2-c2ccc(F)cc2)no1`, which activation is on record?
Its activation is 0.45%.

How did the activation turn out when `Cc1ccc(S(=O)(=O)NC2(C(F)(F)F)NC(=O)N(CCc3ccccc3)C2=O)cc1` (centres undefined) was run?
Its activation is -18.6%.

How did the activation turn out when `O=C1/C(=C/c2ccc3c(c2)OCO3)Oc2cc(OCC(=O)N3CC(O)C[C@H]3C(=O)O)ccc21` (some centres undefined) was run?
Its activation is -2.05%.

With `O=S1(=O)CCOC[C@H](CC2CCCCC2)N1Cc1ccc(F)cc1` as the compound, how does the activation read?
Its activation is 0.09%.

`O=P(O)(CP(=O)(c1ccccc1)c1ccccc1)c1ccccc1` was tested. Which activation did it give?
The activation was -9.44%.

Which activation does the source give for `CN1C(=O)[C@H]2[C@@H](C3CC3)N3C(=O)CN(Cc4ccccc4)C(=O)[C@@]3(C)[C@H]2C1=O` here?
Its activation is -2.37%.

For `COc1ccc(CNc2cc(C)cc(C)c2)cc1OC`, which activation is on record?
The activation was -5.89%.

For `O=C(COC(=O)c1ccc(F)cc1F)Nc1ncccn1`, which activation is on record?
Its activation is -2.64%.

With `COc1ccc(OCC(=O)Nc2nnc(-c3ccco3)s2)cc1` as the compound, how does the activation read?
The activation was -4.78%.

With `Cc1c(Cl)cccc1NC(=O)[C@@]1(CC(=O)O)CC(/C=C/c2ccccc2)=NO1` as the compound, how does the activation read?
Its activation is -10.7%.

How did the activation turn out when `Cc1ccc(N2C(=O)SC(N(CC(=O)O)c3ccc(C)cc3)C2=O)cc1` (centres undefined) was run?
Its activation is -15.1%.

`CCc1ccc(C(=O)NC(=S)Nc2ccccc2N2CCOCC2)cc1` was tested. Which activation did it give?
Its activation is -6.63%.

How did the activation turn out when `COc1ccc(NC(=O)CC(NC(C)c2ccccc2)C(=O)O)cc1` (centres undefined) was run?
The activation was 1.93%.

Which activation does the source give for `COc1ccc2[nH]c(=O)c(CN(Cc3cccnc3)S(=O)(=O)c3ccccc3F)cc2c1` here?
The activation was -13.1%.

With `CC(=O)N/C(=N/c1nc(C)cc(C)n1)Nc1ccc(F)cc1F` as the compound, how does the activation read?
The activation was 2.96%.

How did the activation turn out when `CC1(C)CC(=O)C=C(c2ccc3ncccc3c2)C1` was run?
The activation was -1.73%.

`Cc1c(-c2nn(C)c(=O)c3ccccc23)oc2ccc(F)cc2c1=O` was tested. Which activation did it give?
Its activation is -8.96%.

`Cc1cc(NC(=O)Nc2c[nH]c(=O)[nH]c2=O)ccc1Br` was tested. Which activation did it give?
The activation was -3.04%.
